Assay [1] has as its system Brca1^Δ11;Δ11 MEFs. Conditions: cited from earlier work.
The subject of assay [2] is DLD1 BRCA2-KO (BRCA2 -/-, null) cells. Put plainly: Colony survival assay, DLD1 BRCA2-KO. The class given is cell-based. Conditions: DLD1 isogenic pair, vs BRCA2-WT. The method in brief: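 Isogenic pairs (DLD1 in RPMI; HCT 116 in DMEM; each with 10% FBS, glutamine, non-essential amino acids) seeded in 24-well plates: 800 cells/well for BRCA-null and 200 cells/well for wild-type. Test compound exposure with medium changed every 2–3 days for 10–12 days. Fixed in water:ethanol:acetic acid 5:4:1, stained with 0.5% crystal violet for 2 h, colonies counted manually. Mean ± S.E.M.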

The target of assay [3] is Polθ-hel (Homo sapiens, UniProt O75417). Conditions: cited from earlier work.
In assay [4] the test system is Brca1^cc/cc MEFs. Put plainly: Colony survival assay, Brca1 cc/cc MEFs. The class given is cell-based, mouse. Conditions: vs Brca1-WT MEFs.
Assay [5] has as its system BRCA1-deficient cells. The conditions noted are these: read-out: IC50 in BRCA1-deficient cells; cited from earlier work.

Molecules are shown by their SMILES.

Polθ-hel, sequence (O75417 1-894): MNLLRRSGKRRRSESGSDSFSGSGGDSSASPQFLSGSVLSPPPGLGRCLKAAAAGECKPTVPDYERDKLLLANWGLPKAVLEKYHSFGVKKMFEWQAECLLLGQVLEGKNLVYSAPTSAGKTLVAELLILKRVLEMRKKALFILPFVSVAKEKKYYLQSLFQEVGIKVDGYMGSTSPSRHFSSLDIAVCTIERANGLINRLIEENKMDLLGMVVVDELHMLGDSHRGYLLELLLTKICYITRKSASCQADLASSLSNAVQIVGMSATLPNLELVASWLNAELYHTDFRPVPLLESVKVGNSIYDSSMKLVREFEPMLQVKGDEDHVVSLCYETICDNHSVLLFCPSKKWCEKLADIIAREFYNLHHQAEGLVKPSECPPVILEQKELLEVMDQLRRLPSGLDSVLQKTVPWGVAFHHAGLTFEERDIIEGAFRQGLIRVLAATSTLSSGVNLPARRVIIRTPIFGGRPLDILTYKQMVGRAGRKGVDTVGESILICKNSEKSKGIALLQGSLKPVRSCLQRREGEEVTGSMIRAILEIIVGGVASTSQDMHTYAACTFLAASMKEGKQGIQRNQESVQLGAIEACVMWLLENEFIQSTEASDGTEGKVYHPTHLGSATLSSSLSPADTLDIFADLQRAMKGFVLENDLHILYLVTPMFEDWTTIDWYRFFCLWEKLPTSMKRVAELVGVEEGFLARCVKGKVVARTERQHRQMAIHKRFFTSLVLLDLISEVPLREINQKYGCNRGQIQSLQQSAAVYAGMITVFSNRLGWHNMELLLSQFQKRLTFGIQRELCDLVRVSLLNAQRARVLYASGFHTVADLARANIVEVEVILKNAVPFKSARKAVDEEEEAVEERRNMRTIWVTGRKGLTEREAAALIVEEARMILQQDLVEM

As for `Cc1cccc(N(C)C(=O)[C@@H]2[C@H](O)CCN2c2nc(C)cc(C(F)(F)F)c2C#N)c1` [ART558], the “activity against Brca1 Δ11 MEFs” value in assay [1] was “relatively modest activity”.
As for `CO[C@@H]1[C@@H](OC(N)=O)[C@@H](O)[C@H](Oc2ccc3c(O)c(NC(=O)c4ccc(O)c(CC=C(C)C)c4)c(=O)oc3c2C)OC1(C)C` [Novobiocin], the “colony survival, killing of BRCA2-KO cells” value in assay [2] is “selective killing of BRCA2-KO cells at significantly higher concentrations”. For the same molecule, the “inhibition of Polθ-hel ssDNA binding” value in assay [3] is listed as “inhibits Polθ-hel ssDNA binding”. In addition, the “colony survival, killing of Brca1 cc/cc MEFs” value in assay [4] is listed as “no preferential killing of these cells up to 10 μM”. Also, in assay [5], the IC50 is 50 to 100 µM.

Values taken from publication PMC11324745 (Nature Communications, 2024).
